The text below walks through data of ChEMBL document CHEMBL1130247, “Antirhino/enteroviral vinylacetylene benzimidazoles: a study of their activity and oral plasma levels in mice” (J Med Chem, 1997).

The nature of series [1]: Oral plasma concentration in mice at 100 mg/kg dosage within 4-hr time frame. It is filed as ADME, organism-based. Set-up: route oral, dose 100 mg/kg. As to conditions: mouse.
In series [2] the test system is Coxsackievirus. Nature of the series: Antiviral activity against coxsackie virus A21. It is filed as functional, organism-based. The method, boiled down:
(§1)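 HeLa monolayers in MEM with 5% FBS and 10 mM MgSO4, infected with virus for 1–2 h at room temperature. Overlay of 1.5% agarose mixed 1:1 with 2× MEM (2% FBS) holding graded compound concentrations, diluted in DMSO from a 20 mg/mL stock. Incubated at 37 °C until DMSO-control plaques reached optimal size. Formalin-fixed, crystal violet-stained, plaques counted in duplicate wells. IC50 by Reed–Muench.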

Series [3] concerns Coxsackievirus. The series can be described thus: Antiviral activity against coxsackie virus A21M. It counts as functional, organism-based. As to conditions: Coxsackievirus; read-out: IC50.
Series [4] has as its system Coxsackievirus. The series can be described thus: Antiviral activity against coxsackie virus B3. It is filed as functional, organism-based. The method, boiled down: as §1
Series [5] deals with Human rhinovirus sp. Nature of the series: Antiviral activity against human rhinovirus 16. It counts as functional, organism-based.
Series [6] relates to Human rhinovirus sp. Nature of the series: Antiviral activity against human rhinovirus 1A. It counts as functional, organism-based.
For series [7], the system named is Human rhinovirus sp. Nature of the series: Antiviral activity against human rhinovirus 2. It counts as functional, organism-based.
For another series, the system named is rhinovirus B14. The series can be described thus: Antiviral activity against human rhinovirus 14 using plaque reduction assay in HeLa cell lines. It is filed as functional, organism-based, human rhinovirus type 14. As to conditions: Rhinovirus B.
For a further series, the system named is Enterovirus C. Nature of the series: Antiviral activity against poliovirus 1. It is filed as functional, organism-based. In outline: as §1
The nature of series [8]: Antiviral activity against human rhinovirus 14 (HRV-14) using CPE/XTT assay in human tumor cell lines. Particulars: read-out: TC50 (the source's name). It counts as organism-based, human rhinovirus type 14. In outline:
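Cytopathic-effect assay run by an earlier published method, except that surviving host cells were quantified with XTT substrate instead of crystal violet staining.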

Values after ≈ are worked out from the molar mass of the structure shown.

The Cmax is the highest concentration seen after dosing. The IC50 is the concentration that inhibits the measured activity by half. As for `C#C/C=C(/c1ccc2nc(N)n(S(=O)(=O)C(C)C)c2c1)c1ccccc1F`, the Cmax in series [1] was 9200 ng/mL. Further, the IC50 with Coxsackievirus [2] amounted to 0.079 µg/mL (≈ 0.206 µM); in the series with Coxsackievirus [3], 0.1 µg/mL (≈ 0.261 µM); in the series on Coxsackievirus [4] it was 0.05 µg/mL (≈ 0.13 µM); in the series with Human rhinovirus sp. [5], 0.07 µg/mL (≈ 0.183 µM); in the series with Human rhinovirus sp. [6], 0.035 µg/mL (≈ 0.0913 µM); with Human rhinovirus sp. [7], 0.05 µg/mL (≈ 0.13 µM). The IC50 in the series on rhinovirus B14 was 0.092 µg/mL (≈ 0.24 µM); in the series with Enterovirus C it was 0.045 µg/mL (≈ 0.117 µM). For the same molecule, the CC50 in [8] was 66 µg/mL (≈ 172 µM).

`C#C/C=C(\c1ccc(OC(F)(F)F)cc1)c1ccc2nc(N)n(S(=O)(=O)C(C)C)c2c1` came in with a Cmax in series [1] of 2000 ng/mL. Also, the IC50 in the series with Coxsackievirus [2] came out at 0.22 µg/mL (≈ 0.489 µM); in the series on Coxsackievirus [3] it was 0.5 µg/mL (≈ 1.11 µM); with Coxsackievirus [4] it was 0.7 µg/mL (≈ 1.56 µM); in the series with Human rhinovirus sp. [5], 0.22 µg/mL (≈ 0.489 µM); in the series on Human rhinovirus sp. [6], 0.26 µg/mL (≈ 0.578 µM); with Human rhinovirus sp. [7], 0.35 µg/mL (≈ 0.779 µM). The results for the IC50 in the series with rhinovirus B14 and in the series with Enterovirus C were 0.55 µg/mL (≈ 1.22 µM) and 0.27 µg/mL (≈ 0.601 µM), respectively. The CC50 in series [8] turned out to be 18 µg/mL (≈ 40 µM).

`C#C/C=C(\c1cccc(C(F)(F)F)c1)c1ccc2nc(N)n(S(=O)(=O)C(C)C)c2c1` gave a Cmax in [1] of 4900 ng/mL. This molecule displayed a 50% inhibitory concentration (IC50) in the series with rhinovirus B14 of 0.4 µg/mL (≈ 0.923 µM). The CC50 in series [8] is more than 100 µg/mL.

On to `C#C/C=C(\c1ccc(OC)cc1)c1ccc2nc(N)n(S(=O)(=O)C(C)C)c2c1`, for which the IC50 with Coxsackievirus [2] was found to be 0.047 µg/mL (≈ 0.119 µM); in the series on Coxsackievirus [3], 0.051 µg/mL (≈ 0.129 µM); in the series with Coxsackievirus [4] it was 0.055 µg/mL (≈ 0.139 µM); in the series on Human rhinovirus sp. [5] it was 0.029 µg/mL (≈ 0.0733 µM); with Human rhinovirus sp. [6] it was 0.03 µg/mL (≈ 0.0759 µM); with Human rhinovirus sp. [7] it was 0.041 µg/mL (≈ 0.104 µM). Also, the IC50 amounted to 0.059 µg/mL (≈ 0.149 µM) with rhinovirus B14 and 0.04 µg/mL (≈ 0.101 µM) in the series on Enterovirus C. The CC50 in series [8] came to 5.2 µg/mL (≈ 13.1 µM).

On to `C#C/C=C(/c1ccc2nc(N)n(S(=O)(=O)C(C)C)c2c1)c1cc(F)ccc1F`, for which the maximum concentration (Cmax) in [1] was found to be 9300 ng/mL. In addition, the IC50 was found to be 0.069 µg/mL (≈ 0.172 µM) in the series with Coxsackievirus [2]; 0.1 µg/mL (≈ 0.249 µM) in the series with Coxsackievirus [3]; 0.1 µg/mL (≈ 0.249 µM) in the series with Coxsackievirus [4]; 0.099 µg/mL (≈ 0.247 µM) in the series on Human rhinovirus sp. [5]; 0.096 µg/mL (≈ 0.239 µM) in the series on Human rhinovirus sp. [6]; 0.079 µg/mL (≈ 0.197 µM) with Human rhinovirus sp. [7]. In addition, the figures for the IC50 in the series with rhinovirus B14 and in the series with Enterovirus C were 0.11 µg/mL (≈ 0.274 µM) and 0.032 µg/mL (≈ 0.0797 µM), respectively. Besides, the CC50 in [8] turned out to be 63 µg/mL (≈ 157 µM).

With `C#C/C=C(\c1ccc(OC)c(F)c1)c1ccc2nc(N)n(S(=O)(=O)C(C)C)c2c1`, the peak level in [1] (Cmax) was 9200 ng/mL. The IC50 in the series on Coxsackievirus [2] was 0.032 µg/mL (≈ 0.0774 µM); in the series with Coxsackievirus [3] it was 0.029 µg/mL (≈ 0.0701 µM); with Coxsackievirus [4], 0.035 µg/mL (≈ 0.0846 µM); with Human rhinovirus sp. [5], 0.06 µg/mL (≈ 0.145 µM); in the series with Human rhinovirus sp. [6], 0.049 µg/mL (≈ 0.119 µM); in the series on Human rhinovirus sp. [7], 0.054 µg/mL (≈ 0.131 µM). Further, the IC50 in the series with rhinovirus B14 was found to be 0.061 µg/mL (≈ 0.148 µM); in the series on Enterovirus C, 0.016 µg/mL (≈ 0.0387 µM). Moreover, the CC50 in series [8] stood at 5.5 µg/mL (≈ 13.3 µM).

For the molecule `C#C/C=C(\c1ccc(F)c(F)c1)c1ccc2nc(N)n(S(=O)(=O)C(C)C)c2c1`, the highest level in series [1] (Cmax) was 2900 ng/mL. In addition, the IC50 with Coxsackievirus [2] is 0.247 µg/mL (≈ 0.615 µM); with Coxsackievirus [3], 0.22 µg/mL (≈ 0.548 µM); in the series with Coxsackievirus [4], 0.1 µg/mL (≈ 0.249 µM); in the series with Human rhinovirus sp. [5], 0.55 µg/mL (≈ 1.37 µM); in the series with Human rhinovirus sp. [6], 0.12 µg/mL (≈ 0.299 µM); in the series with Human rhinovirus sp. [7], 0.23 µg/mL (≈ 0.573 µM). The IC50 in the series on rhinovirus B14 was 0.19 µg/mL (≈ 0.473 µM); in the series on Enterovirus C, 0.082 µg/mL (≈ 0.204 µM). Also, the CC50 in [8] is 19 µg/mL (≈ 47.3 µM).

Take `C/C=C(\c1ccccc1)c1ccc2nc(N)n(S(=O)(=O)C(C)C)c2c1`: in [1], the Cmax came to 5100 ng/mL.

`C#C/C=C(\c1ccc(N(C)C)cc1)c1ccc2nc(N)n(S(=O)(=O)C(C)C)c2c1` came in with a Cmax in [1] of 210 ng/mL. Further, the IC50 in the series on Coxsackievirus [2] is 0.14 µg/mL (≈ 0.343 µM); in the series with Coxsackievirus [3] it was 0.13 µg/mL (≈ 0.318 µM); in the series on Coxsackievirus [4], 0.06 µg/mL (≈ 0.147 µM); with Human rhinovirus sp. [5] it was 0.08 µg/mL (≈ 0.196 µM); in the series on Human rhinovirus sp. [6], 0.048 µg/mL (≈ 0.117 µM); in the series on Human rhinovirus sp. [7], 0.06 µg/mL (≈ 0.147 µM). For the same molecule, the results for the IC50 in the series with rhinovirus B14 and with Enterovirus C were 0.117 µg/mL (≈ 0.286 µM) and 0.059 µg/mL (≈ 0.144 µM), respectively. Also, in [8], the CC50 was 5.3 µg/mL (≈ 13 µM).

`C#C/C=C(\c1cccc(F)c1)c1ccc2nc(N)n(S(=O)(=O)N(C)C)c2c1` yielded a Cmax in series [1] of 8400 ng/mL. Further, the IC50 in the series on Coxsackievirus [2] turned out to be 0.1 µg/mL (≈ 0.26 µM); in the series on Coxsackievirus [3], 0.09 µg/mL (≈ 0.234 µM); in the series on Coxsackievirus [4] it was 0.07 µg/mL (≈ 0.182 µM); with Human rhinovirus sp. [5] it was 0.04 µg/mL (≈ 0.104 µM); in the series on Human rhinovirus sp. [6] it was 0.053 µg/mL (≈ 0.138 µM); with Human rhinovirus sp. [7], 0.05 µg/mL (≈ 0.13 µM). In addition, the IC50 in the series on rhinovirus B14 was found to be 0.061 µg/mL (≈ 0.159 µM); in the series with Enterovirus C, 0.047 µg/mL (≈ 0.122 µM). Further, the CC50 in series [8] is more than 100 µg/mL.

In turn, `C#C/C=C(\c1cccc(F)c1)c1ccc2nc(N)n(S(=O)(=O)C(C)C)c2c1` showed a maximum concentration (Cmax) in series [1] of 12000 ng/mL. Also, the half-inhibitory concentration (IC50) with Coxsackievirus [2] stood at 0.085 µg/mL (≈ 0.222 µM); with Coxsackievirus [3], 0.046 µg/mL (≈ 0.12 µM); in the series on Coxsackievirus [4], 0.032 µg/mL (≈ 0.0835 µM); in the series on Human rhinovirus sp. [5] it was 0.057 µg/mL (≈ 0.149 µM); in the series with Human rhinovirus sp. [6], 0.027 µg/mL (≈ 0.0704 µM); with Human rhinovirus sp. [7], 0.069 µg/mL (≈ 0.18 µM). The IC50 in the series on rhinovirus B14 was determined as 0.06 µg/mL (≈ 0.156 µM); in the series on Enterovirus C it was 0.037 µg/mL (≈ 0.0965 µM). In addition, the CC50 in series [8] is 5.3 µg/mL (≈ 13.8 µM).
